High-throughput results (PubChem BioAssay)
Lipid droplet – inhibitors of hepatocyte lipid droplet formation, primary screen, imaging, high-throughput imaging, BODIPY stain. 240,000 compounds, 0.4% hits. AML12 mouse hepatocytes, oleate lipid droplets. inhibition, % at 6.5 µM;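 active = lipid droplet intensity inhibited by at least 50%, with more than 500 cells counted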
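Material – AML12 mouse liver cells · Also added – oleate loading, 100 µM · Compound dosing – 6.5 µM single-point dosing · Times – overnight treatment with compound plus oleate · Measured by – fluorescence imaging, 20x objective, two fields per well · Read-out – percent inhibition of filter-corrected integrated lipid droplet intensity per well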
CendR NRP1 mod – modulators of CendR peptide binding to NRP-1, primary screen, biochemical, fluorescence polarization, uHTS; inhibition, % at 25 µM; AID 602438, 2012; 360,000 compounds, 0.85% hits; FAM-RPARPAR peptide binding to NRP-1;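 active = inhibition or corrected inhibition above about 18%, plus a signal ratio from 0.5 to 1.5, limit read from the data, passing the limit was not always enough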
Arr AP2 block – inhibitors of beta-arrestin/AP2 binding, primary screen, biochemical, GPCR trafficking, flow cytometry | beta-arrestin 1 C-terminal peptide binding to AP2 beta2-adaptin appendage (human) | inhibition, % at 10 µM | 340,000 compounds, 0.31% hits | FITC-arrestin peptide / GST-AP2 beads; AP2 beta2 appendage carries R879A mutation | AID 504490, 2011;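 active = inhibition above a set limit, near 3 SD of compounds lacking own fluorescence, cut at about 54% in these data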
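Measured by: flow cytometry, FL1 (488/535 nm); Material: AP2 appendage R879A on GSH beads; Evaluation: percent response; Timing: pre-incubation 12 min, peptide binding 1 h, room temperature; Also added: 50 nM FITC-arrestin peptide; Medium: PBS with 0.05% Tween 20 and 0.1% BSA.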
HGIII-sPLA2 inh – human group III sPLA2 inhibitors, primary screen, biochemical, QFRET, BODIPY PC-A2 liposome substrate. QFRET BODIPY PC-A2 liposome hydrolysis, fluorescence. Group 3 secretory phospholipase A2 (Homo sapiens), Q9NZ20. 370,000 compounds, 0.56% hits. inhibition, % at 12.2 µM;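 active = inhibition above mean plus 3 SD of compounds lying within the high and low control bounds, cut at about 19% in these data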
M18AAP inhibitor – PfM18AAP inhibitors, malaria aminopeptidase, primary screen, biochemical, QFRET, recombinant enzyme; M18 aspartyl aminopeptidase (Plasmodium falciparum 3D7); H-Glu-NHMec fluorogenic cleavage; inhibition, % at 7.35 µM; 290,000 compounds, 1.2% hits;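 active = inhibition above the campaign mean inhibition over all tested compounds plus 3 SD, cut at about 28% in these data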
m5-HT2A agonist – mouse Htr2a agonists via beta-arrestin recruitment, primary screen, cell-based, luminescence; CHO-K1 mHTR2A beta-arrestin complementation; percent of 30 µM serotonin response; activation, % at 7.6 µM; 360,000 compounds, 0.66% hits;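 active = activation above a run cutoff, the mean activation of all tested compounds plus 3 SD, cut at about 14% in these data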
OPRM1 ag – OPRM1 agonists via beta-arrestin recruitment, confirmation, counter-screen for mouse HTR2A agonist project, cell-based, luminescence, single concentration. shares compounds with m5-HT2A agonist. U2OS OPRM1 beta-arrestin PathHunter; DMSO 0%, DAMGO 9.3 µM 100%. activation, % at 9.3 µM. 2,300 compounds, 5.3% hits. AID 624380, 2012;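 active = mean activation above the mean of DMSO-only wells plus 3 SD, cut at about 0.5% in these data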
Target sequence (P35372 whole entry, looked up): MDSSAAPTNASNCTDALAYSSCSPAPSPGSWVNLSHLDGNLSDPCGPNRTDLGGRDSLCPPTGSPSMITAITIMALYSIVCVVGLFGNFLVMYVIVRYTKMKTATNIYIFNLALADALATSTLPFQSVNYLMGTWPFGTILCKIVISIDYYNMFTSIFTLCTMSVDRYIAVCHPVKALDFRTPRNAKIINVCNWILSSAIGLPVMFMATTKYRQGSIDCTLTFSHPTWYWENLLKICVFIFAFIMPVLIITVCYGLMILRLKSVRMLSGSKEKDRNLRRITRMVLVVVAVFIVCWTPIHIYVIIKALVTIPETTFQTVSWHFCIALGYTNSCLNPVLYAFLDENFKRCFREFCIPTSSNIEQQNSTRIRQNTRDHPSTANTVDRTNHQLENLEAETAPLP
m5-HT2A ag conf – mouse HTR2A agonists, beta-arrestin recruitment, confirmation, cell-based, luminescence, CHO-K1 PathHunter, triplicate; activation, % at 7.6 µM; DMSO 0%, 30 µM serotonin 100%; shares compounds with m5-HT2A agonist; 2,300 compounds, 19% hits;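 active = mean activation across triplicates above the hit threshold derived in the original primary screen, cut at about 15% in these data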
A number is an active result; – = inactive; · = not tested or not shown. Only some compounds are listed: those with a hit (about 3.3% of all), similar ones and a draw of the others.

SMILES | Lipid droplet | CendR NRP1 mod | Arr AP2 block | HGIII-sPLA2 inh | M18AAP inhibitor | m5-HT2A agonist | OPRM1 ag | m5-HT2A ag conf
CCOC(=O)c1c(S(=O)(=O)NCCc2ccc(OC)c(OC)c2)c(C)n(C)c1C | – | – | – | – | – | 16 | – | –
COC(=O)[C@]12C[C@H](CC(=O)NCCc3ccccc3OC)C(=O)N(Cc3ccc(Cl)cc3Cl)C1=C[C@H](COCc1ccccc1)O[C@@H]2C | · | · | · | – | · | · | · | ·
CCN(CC)S(=O)(=O)c1cccc(NC(=O)CN2C(=O)c3ccc([N+](=O)[O-])cc3C2=O)c1 | – | – | – | – | – | 18 | – | –
COc1ccc(NC(=O)CSc2nc3nc(C)cc(C)n3n2)cc1 | – | – | – | – | – | – | · | ·
Cc1ccccc1Nc1nc(-c2sc(NC(=O)c3ccco3)nc2C)cs1 | – | – | – | – | – | 19 | – | –
CC(Oc1cccc(Cl)c1)C(=O)Nc1nc(-c2ccccn2)cs1 (configuration not stated) | · | – | – | – | · | – | · | ·
O=C(CSc1ccccc1)NCc1ccco1 | – | – | – | – | – | 15.3 | – | –
O=C(Nc1ccc([N+](=O)[O-])cc1)Nc1cnccn1 | – | – | – | – | – | – | · | ·
Cc1cn(CCOc2ccc(Cl)cc2)c(=O)[nH]c1=O | – | – | – | – | – | 17 | – | –
CCCNC(=O)C1(C)CCCN(Cc2ccc(Oc3ccccc3)cc2)C1 (configuration not stated) | · | – | · | – | · | – | · | ·
COc1ccc(CCNC(=O)c2ccccc2NC(=O)c2ccco2)cc1OC | · | – | – | – | – | 23.8 | – | –
CCCCC[C@@H](C)N1C[C@@H](COCc2ccccc2)Oc2cc(N3CC[C@@H](N(C)C)C3)ccc2S1(=O)=O | · | – | · | – | · | – | · | ·
O=C(CSc1ccc2nnc(-c3ccncc3)n2n1)Nc1ccc2c(c1)OCO2 | · | – | – | – | – | 35 | – | –
O=C(NCCO)/C(=C\c1cccs1)NC(=O)c1cccs1 | – | – | – | – | – | 24 | – | –
CCc1nc2c(OCc3ccccc3)cccn2c1N(C)C(=O)c1ccc2c(c1)OCO2 | · | – | · | – | · | 14 | – | –
CN(C)c1ccc(-c2csc(C(O)c3cccc(Cl)c3)n2)cc1 (configuration not stated) | · | – | · | – | · | – | · | ·
O=C(Nc1ccc(-c2ccc(N3CCCCC3)nn2)cc1)c1ccco1 | · | – | – | – | · | – | · | ·
Cn1c(=O)n(Cc2ccccc2)c(=O)c2c1nc1n2CCCN1Cc1ccccc1 | – | – | – | – | – | – | · | ·
O=C(NCc1ccccc1)C(c1ccccc1)n1c(=O)c(-c2cc3ccccc3[nH]2)nc2ccccc21 (configuration not stated) | · | – | · | – | · | – | · | ·
C=C(C)COc1ccc(-c2nc(N)nc(C)c2-c2ccc(OC)cc2)c(O)c1 | – | – | – | – | – | 18 | – | –
Cc1nc(Oc2ccccc2)c2ccccc2n1 | – | – | – | – | – | – | · | ·
O=C(NCc1ccc(F)cc1)C(=O)NCC1OCCN1C(=O)c1ccc(Cl)cc1 (configuration not stated) | – | – | – | – | – | 24 | – | –
N#CCC[C@@H]1CC[C@]2(CCCN(C(=O)c3ccco3)C2)O1 | · | · | · | – | · | · | · | ·
C=CCn1c2ccccc2c2nnc(SCCCn3c(=O)[nH]c4ccccc43)nc21 | – | – | – | – | – | 17.2 | – | –
NC(=O)c1nc(C(=O)N2CCCCC2)c2ccccc2n1 | · | – | – | – | · | – | · | ·
SMILES | Lipid droplet | CendR NRP1 mod | Arr AP2 block | HGIII-sPLA2 inh | M18AAP inhibitor | m5-HT2A agonist | OPRM1 ag | m5-HT2A ag conf
Cc1cc2oc3ccc(NCCCn4ccnc4)cc3c(=O)c2cc1C | · | – | – | – | · | 20 | 1.4 | –
O=C(Nc1ccc(F)cc1)C(c1cccc(F)c1)N1CCN(CC(=O)N2CCCC2)CC1 (configuration not stated) | · | – | · | – | · | – | · | ·
COc1cc2c3nnc(-c4ccc(F)cc4)c-3cn(Cc3ccc(F)cc3)c2cc1OC | · | – | – | – | – | 18 | – | 15
COc1ccc(OC)c(CCNC(=O)c2ccc(NC3=NC4CS(=O)(=O)CC4S3)cc2)c1 (configuration not stated) | – | – | – | – | – | 17 | – | –
C[C@@H](NC(=O)Cn1cnc2c(OCc3ccccc3)ncnc21)c1cccc2ccccc12 | · | – | – | – | · | 16 | · | –
Cc1ccc(S(=O)(=O)NCCN(CCNS(=O)(=O)c2ccc(C)cc2)S(C)(=O)=O)cc1 | · | – | – | – | – | 24 | – | –
CC(C)(C)OC(=O)N1O[C@H]2C[C@@H]1[C@@H]1[C@@H]2N=NN1C12CC3CC(CC(C3)C1)C2 | · | – | – | – | · | – | · | ·
O=C(COC(=O)/C=C/c1cccc(C(F)(F)F)c1)NC(=O)NC1CCCC1 | · | – | – | – | · | 16.3 | – | –
CCOC(=O)CC1C(=O)NCCN1C(=S)NC(=O)c1ccccc1OC (configuration not stated) | – | – | – | – | – | 16 | – | –
Cc1ccc(SCCN)cc1C | – | – | – | – | – | 21 | – | –
NC(=O)c1ccc(N2CCN(c3ccccc3F)CC2)c([N+](=O)[O-])c1 | – | – | – | – | – | – | · | ·
Cc1cc(C)n(CCN(C)C(=O)C2CCC(=O)N(CCc3cccc(F)c3)C2)n1 (configuration not stated) | – | – | – | – | – | 15 | – | –
Cc1nc2sc(C(c3ccco3)N3CC(C)OC(C)C3)c(O)n2n1 (configuration not stated) | · | 19 | – | – | – | 23 | – | –
C=C(C)c1cccc(C(C)(C)NC(=O)N2CCCCC2CC)c1 (configuration not stated) | – | – | – | – | – | 52.9 | – | 17.5
CSCCCc1cn([C@@H](CO)C(=O)NCCCCCCCCCCC(=O)N2CCNCC2)nn1 | · | – | – | – | · | 24 | – | –
C[C@@H]1ON(C)[C@H]2C[C@H]3c4[nH]c5cccc(-c6ccccc6F)c5c4CCN3C(=O)[C@@H]12 | · | · | · | – | · | · | · | ·
CCSc1nc(O)cc(=O)[nH]1 | – | – | – | – | – | – | · | ·
O=C(CCN=C1NS(=O)(=O)c2ccccc21)OCc1nnc(-c2ccccc2)o1 | · | – | – | – | · | – | · | ·
